ChEMBL document CHEMBL1141114, “Adenosine kinase inhibitors. 5. Synthesis, enzyme inhibition, and analgesic activity of diaryl-erythro-furanosyltubercidin analogues” (J Med Chem, 2005)

Assays:
Adenosine kinase = Adenosine kinase (Homo sapiens, UniProt P55263); experiment: Inhibitory concentration against human recombinant adenosine kinase using [14C]AMP as radioligand
Rattus norvegicus [1] = experiment: Percent inhibition of the licking and biting behavior in response to formalin injection at a dose of 20 mg/Kg when given orally in rat by formalin paw assay; (n=6); type: functional; settings: po
How it was run: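 Rats got 20 mg/kg orally in PEG 400 vehicle 2 h before intraplantar formalin, n = 6. Activity is expressed as % inhibition of licking and biting behaviour.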

[2] = Maximum plasma concentration at a dose of 3 mg/Kg in dog when given orally; type: ADME, organism-based, Canis lupus familiaris; parameters: dose 3 mg/Kg, route oral; settings: po
How it was run: (§1)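 Rats and dogs, n = 3 per group. Oral dosing at 3 mg/kg as a suspension in 0.1% methylcellulose; intravenous dosing at 1 mg/kg as a solution in 75% PEG 400/25% saline. Plasma sampled at 0.25, 0.5, 1, 2, 4, 8 and 24 h and drug levels measured by HPLC. […] Parameters reported as mean ± S.D.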

[3] = Maximum time to achieve plasma concentration at a dose of 3 mg/Kg in rat when given orally; type: ADME, organism-based; settings: po; how it was run: as §1
[4] = Maximum plasma concentration at a dose of 1 mg/Kg in rat when given i.v.; type: ADME, organism-based; parameters: dose 1 mg/Kg, route intravenous; settings: iv; how it was run: as §1
Rattus norvegicus [5] = experiment: Effective dose for the analgesic effect measured after carrageenan injection when given orally by carrageenan-induced mechanical hyperalgesia test; type: functional; settings: po
How it was run: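 Fasted male SD rats (100–120 g) were dosed orally with 1, 3 or 10 mg/kg in 0.1% MC 1 h before intraplantar carrageenan (1%, 100 μL/paw). Mechanical hyperalgesia was read by Randall-Selitto analgesimeter at 3, 4 and 5 h after carrageenan.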

[6] = Area under the plot of plasma concentration at a dose of 1 mg/kg in dog when given i.v.; type: ADME, organism-based, Canis lupus familiaris; parameters: dose 1 mg/kg, route intravenous; settings: iv, read-out: AUC 0-24h; how it was run: as §1
Rattus norvegicus [7] = experiment: Effective dose for the […] effect measured after 2 hr when given orally in rat by rotarod assay.; type: functional; settings: po
How it was run: (§2)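 Fasted male SD rats (90–110 g) were dosed orally at 10–300 mg/kg in 0.1% MC. They were first trained to walk on a rotarod at 5 rpm for 150 s. Walking time, as a measure of sedation and ataxia, was recorded at 0, 0.5, 1, 2 and 5 h after dosing, with a 150 s cutoff.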

Rattus norvegicus [8] = experiment: Effective dose for the analgesic effect measured at 3 hr after administration when given orally by hot plate assay; (n=6); type: functional; settings: po
How it was run: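 Fasted male SD rats (150–200 g) were gavaged with vehicle or graded doses. Hind-paw lick latency on a 50 °C hot plate (60 s max) was measured before dosing and at 0.5–4 h after.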

[9] = Distributed volume at a dose of 3 mg/Kg in dog when given orally; type: ADME, organism-based, Canis lupus familiaris; settings: in vivo, po; how it was run: as §1
[10] = Distributed volume at a dose of 3 mg/Kg in rat when given orally; type: ADME, organism-based; settings: in vivo, po; how it was run: as §1
Rattus norvegicus [11] = experiment: Percent inhibition of the analgesic effect measured after carrageenan injection at a dose of 20 mg/Kg therapeutic when given orally by carrageenan-induced thermal hyperalgesia test; type: functional
How it was run: (§3)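 Fasted male SD rats (160–180 g) were injected in the right hind plantar paw with lambda carrageenan (2 mg in 100 μL). They were gavaged with 20 mg/kg or vehicle (PEG400/0.2% Tween/5% propylene glycol), either 0.5 h before (prophylactic) or 2 h after (therapeutic) carrageenan. Hargreaves heat withdrawal was measured in the inflamed and control paws at 3.5–4.5 h.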

[12] = Area under the plot of plasma concentration at a dose of 1 mg/Kg in rat when given i.v.; type: ADME; settings: iv; how it was run: as §1
[13] = Bioavailability at a dose of 3 mg/Kg in rat when given orally; type: ADME, organism-based; settings: in vivo, po; how it was run: as §1
[14] = Time required to be halved at a dose of 3 mg/Kg in rat when given orally; type: ADME, organism-based; settings: in vivo, po; how it was run: as §1
[15] = Plasma clearance at a dose of 1 mg/Kg in rat when given i.v.; type: ADME, organism-based; settings: iv; how it was run: as §1
[16] = Maximum time to achieve plasma concentration at a dose of 3 mg/Kg in dog when given orally; type: ADME, organism-based, Canis lupus familiaris; settings: po; how it was run: as §1
Monkey = experiment: Effective dose for the analgesic effect measured after bradykinin injection when given orally by marmoset monkey bradykinin-induced licking; (n=6); type: functional; settings: po
How it was run: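 Six male marmosets (Callithrix jacchus, 250–340 g) got 0.3, 3, 10 or 30 mg/kg po, or 0.1% MC vehicle. At 60 min, 100 μL of 1 mM bradykinin in saline was injected intraplantar, alternating feet. Pain behaviour was scored 0–3 every 15 s for 15 min from video. Sessions were 2 weeks apart.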

Rattus norvegicus [17] = experiment: Effective dose of the licking and biting behavior in response to formalin injection at a dose of 20 mg/Kg when given orally in rat by formalin paw assay; (n=6); type: functional; settings: po
[18] = Maximum plasma concentration at a dose of 1 mg/kg in dog when given i.v.; type: ADME, organism-based, Canis lupus familiaris; parameters: dose 1 mg/kg, route intravenous; settings: iv; how it was run: as §1
[19] = Distributed volume at a dose of 1 mg/Kg in rat when given i.v.; type: ADME, organism-based; settings: in vivo, iv; how it was run: as §1
[20] = Area under the plot of plasma concentration at a dose of 3 mg/Kg in rat when given orally; type: ADME; settings: po; how it was run: as §1
Rattus norvegicus [21] = experiment: Percent inhibition of the analgesic effect measured after carrageenan injection at a dose of 20 mg/Kg prophylactic when given orally by carrageenan-induced thermal hyperalgesia test; type: functional; how it was run: as §3
[22] = Time required to be halved at a dose of 3 mg/Kg in dog when given orally; type: ADME, organism-based, Canis lupus familiaris; settings: in vivo, po; how it was run: as §1
[23] = Plasma clearance at a dose of 1 mg/kg in dog when given i.v.; type: ADME, organism-based, Canis lupus familiaris; parameters: dose 1 mg/kg, route intravenous; settings: iv; how it was run: as §1
[24] = Plasma clearance at a dose of 3 mg/Kg in dog when given orally; type: ADME, organism-based, Canis lupus familiaris; settings: po; how it was run: as §1
[25] = Plasma clearance at a dose of 3 mg/Kg in rat when given orally; type: ADME, organism-based; settings: po; how it was run: as §1
[26] = Area under the plot of plasma concentration at a dose of 3 mg/Kg in dog when given orally; type: ADME, Canis lupus familiaris; settings: po, read-out: AUC 0-24h; how it was run: as §1
[27] = Bioavailability at a dose of 3 mg/Kg in dog when given orally; type: ADME, organism-based, Canis lupus familiaris; settings: in vivo, po; how it was run: as §1
[28] = Maximum plasma concentration at a dose of 3 mg/Kg in rat when given orally; type: ADME, organism-based; parameters: dose 3 mg/Kg, route oral; settings: po; how it was run: as §1
[29] = Distributed volume at a dose of 1 mg/kg in dog when given i.v.; type: ADME, organism-based, Canis lupus familiaris; parameters: dose 1 mg/kg, route intravenous; settings: in vivo, iv; how it was run: as §1
Rattus norvegicus [30] = experiment: Effective dose for the […] effect measured after 5 h when given orally in rat by rotarod assay.; type: functional; settings: po; how it was run: as §2
[31] = Time required to be halved at a dose of 1 mg/Kg in rat when given i.v.; type: ADME, organism-based; settings: in vivo, iv; how it was run: as §1
[32] = Time required to be halved at a dose of 1 mg/kg in dog when given i.v.; type: ADME, organism-based, Canis lupus familiaris; parameters: dose 1 mg/kg, route intravenous; settings: in vivo, iv; how it was run: as §1

Sequence of Adenosine kinase (P55263 whole entry): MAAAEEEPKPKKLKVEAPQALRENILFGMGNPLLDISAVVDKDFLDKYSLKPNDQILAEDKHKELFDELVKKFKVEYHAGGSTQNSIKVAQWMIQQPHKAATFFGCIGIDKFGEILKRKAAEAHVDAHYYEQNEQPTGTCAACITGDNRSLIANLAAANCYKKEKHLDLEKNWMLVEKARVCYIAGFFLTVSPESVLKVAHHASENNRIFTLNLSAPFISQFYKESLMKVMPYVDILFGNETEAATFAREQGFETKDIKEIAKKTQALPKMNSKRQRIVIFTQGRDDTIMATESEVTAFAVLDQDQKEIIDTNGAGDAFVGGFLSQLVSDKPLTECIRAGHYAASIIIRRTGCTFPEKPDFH

## O[C@H]1[C@H](n2cc(-c3ccccc3)c3c(Nc4ccc(F)cc4)ncnc32)OC2(CC2)[C@H]1O
Adenosine kinase
  IC50: 0.3 nM

## Nc1ncnc2c1c(I)cn2[C@@H]1OC[C@@H](O)[C@H]1O
Adenosine kinase
  IC50: 6 nM

## CCOc1ccc(-c2cn([C@@H]3OC[C@@H](O)[C@H]3O)c3ncnc(Nc4ccccc4OC)c23)cc1
Rattus norvegicus [1]
  inhibition in vivo at 20 mg/kg: 16%
Adenosine kinase
  IC50: 5.3 nM

## CCOc1ccc(Nc2ncnc3c2c(-c2ccccc2)cn3[C@@H]2OC[C@@H](O)[C@H]2O)cc1
Rattus norvegicus [1]
  inhibition in vivo at 20 mg/kg: 41%
Adenosine kinase
  IC50: 3 nM

## O[C@@H]1[C@H](O)CO[C@H]1n1cc(-c2ccccc2)c2c(Nc3ccc(F)cc3)ncnc21
[2]
  Cmax: 628 ng/mL
[3]
  Tmax: 3.5 h
[4]
  Cmax: 523 ng/mL
Rattus norvegicus [5]
  ED50: 2.4 mg/kg
[6]
  AUC: 2970 ng·h/mL
Rattus norvegicus [7]
  ED50: 21.7 mg/kg
Rattus norvegicus [8]
  ED50: 16 mg/kg
[9]
  Vd: 2.2 L/kg
[10]
  Vd: 6.2 L/kg
Rattus norvegicus [11]
  Inhibition: 99%
[12]
  AUC0-8h: 785 ng·h/mL
[13]
  bioavailability: 61.2%
[14]
  half-life: 180 min
[15]
  clearance: 21.7 mL/min/kg
[16]
  Tmax: 1.6 h
Monkey
  ED50: 3.8 mg/kg
Rattus norvegicus [17]
  ED50: 3.6 mg/kg
[18]
  Cmax: 585 ng/mL
[19]
  Vd: 6.9 L/kg
[20]
  AUC0-8h: 1440 ng·h/mL
Rattus norvegicus [21]
  Inhibition: 151%
[22]
  half-life: 240 min
[23]
  clearance: 6.67 mL/min/kg
[24]
  CL/F: 6.67 mL/min/kg
[25]
  CL/F: 25 mL/min/kg
Rattus norvegicus [1]
  inhibition in vivo at 20 mg/kg: 76%
[26]
  AUC: 5340 ng·h/mL
[27]
  bioavailability: 60%
[28]
  Cmax: 135 ng/mL
Adenosine kinase
  IC50: 6 nM
[29]
  Vd: 2 L/kg
Rattus norvegicus [30]
  ED50: 11.9 mg/kg
[31]
  half-life: 192 min
[32]
  half-life: 234 min

## N#Cc1ccc(Nc2ncnc3c2c(-c2ccc(Cl)cc2)cn3[C@@H]2OC[C@@H](O)[C@H]2O)cc1
Rattus norvegicus [1]
  inhibition in vivo at 20 mg/kg: 75%
Adenosine kinase
  IC50: 7 nM

## O[C@@H]1[C@H](O)CO[C@H]1n1cc(-c2ccccc2)c2c(Nc3ccc4c(c3)OCCO4)ncnc21
Rattus norvegicus [1]
  inhibition in vivo at 20 mg/kg: 80%
Adenosine kinase
  IC50: 4 nM

## CC1(C)O[C@@H](n2cc(-c3ccccc3)c3c(Nc4ccccc4)ncnc32)[C@H](O)[C@@H]1O
Adenosine kinase
  IC50: 4000 nM

## Cc1ccccc1-c1cn([C@@H]2OC[C@@H](O)[C@H]2O)c2ncnc(Nc3ccc4c(c3)OCCO4)c12
Rattus norvegicus [1]
  inhibition in vivo at 20 mg/kg: 99%
Adenosine kinase
  IC50: 1 nM

## CCOc1cccc(Nc2ncnc3c2c(-c2ccccc2)cn3[C@@H]2OC[C@@H](O)[C@H]2O)c1
Rattus norvegicus [1]
  inhibition in vivo at 20 mg/kg: 76%
Adenosine kinase
  IC50: 2 nM

## Nc1ncnc2c1c(I)cn2[C@@H]1OC2(CC2)[C@@H](O)[C@H]1O
Adenosine kinase
  IC50: 600 nM

## O[C@@H]1[C@H](O)CO[C@H]1n1cc(-c2ccccc2)c2c(Nc3ccccc3)ncnc21
Rattus norvegicus [1]
  inhibition in vivo at 20 mg/kg: 78%
Adenosine kinase
  IC50: 4 nM

## Nc1cccc(-c2cn([C@@H]3OC[C@@H](O)[C@H]3O)c3ncnc(Nc4ccc(F)cc4)c23)c1
Rattus norvegicus [1]
  inhibition in vivo at 20 mg/kg: 31%
Adenosine kinase
  IC50: 10 nM

## O[C@@H]1[C@H](O)CO[C@H]1n1cc(-c2ccccc2)c2c(Nc3ccc(Br)cc3)ncnc21
Rattus norvegicus [1]
  inhibition in vivo at 20 mg/kg: 33%
Adenosine kinase
  IC50: 5 nM

## CCOc1ccc(-c2cn([C@@H]3OC[C@@H](O)[C@H]3O)c3ncnc(Nc4ccc(C#N)cc4)c23)cc1
Rattus norvegicus [1]
  inhibition in vivo at 20 mg/kg: 84%
Adenosine kinase
  IC50: 2 nM

## C[C@H]1O[C@@H](n2cc(-c3ccccc3)c3c(Nc4ccc(F)cc4)ncnc32)[C@H](O)[C@@H]1O
Rattus norvegicus [1]
  inhibition in vivo at 20 mg/kg: 59%
